# Screens as filed in PubChem BioAssay.
# TAAR1 ag – human TAAR1 agonism | 360,000 compounds, 0.99% hits | activation, % at 3 µM | AID 624467 | Q96RJ0 | CHO RD-HGA16 TAAR1, Fluo-8 calcium fluorescence; vehicle wells 0%, saturating PEA agonist 100%;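 active means activation above the mean activation of all test compounds in the run plus 3 SD, cut at about 38% in these data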
# Target sequence (Q96RJ0 whole entry, looked up): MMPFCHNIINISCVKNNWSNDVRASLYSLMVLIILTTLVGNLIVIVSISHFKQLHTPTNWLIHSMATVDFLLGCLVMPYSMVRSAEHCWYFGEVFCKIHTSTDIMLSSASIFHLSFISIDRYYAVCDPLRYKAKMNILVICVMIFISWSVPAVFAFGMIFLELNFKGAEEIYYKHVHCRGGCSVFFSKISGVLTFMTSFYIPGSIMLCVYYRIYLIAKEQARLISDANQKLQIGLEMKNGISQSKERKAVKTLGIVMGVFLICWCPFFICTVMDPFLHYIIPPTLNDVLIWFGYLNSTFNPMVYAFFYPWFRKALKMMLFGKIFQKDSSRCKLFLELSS
#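 Signal – calcium-sensitive Fluo-8 signal, excitation 470-495, emission 515-575 nm · System – RD-HGA16 (CHO) cells co-expressing Gα16 and hTAAR1 · Incubation – 17-24 h seeding, 75 min 37 °C dye, 30 min RT · Compound dosing – 3 µM single concentration · Repeats – no replicates (n 1)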
# CHO parental Ca – counter-screen for OX1R antagonists: effect in parental CHO cells | 330,000 compounds, 0.63% hits | parental CHO-K1, ATP-induced calcium, Fluo-8 fluorescence | AID 463079 | inhibition, % at 5.6 µM;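 active means inhibition above that plate's mean sample inhibition plus 3 SD, cut at about 26% in these data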
#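 Material – parental CHO cells · Reagent – ATP stimulus · Compound – single nominal dose of 5.6 µM per compound · Detection – Fluo-8 fluorescence · Read-out basis – percent inhibition of calcium signal · Controls – ATP-challenged DMSO wells low, unchallenged DMSO wells high · Repeats – no replicates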
# NTR1 agonist – activates human neurotensin receptor 1; P30989; NTR1-U2OS beta-arrestin-GFP spot imaging, agonist mode; activation, % at 20 µM; 330,000 compounds, 0.17% hits; AID 493036;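 active means activation at or above 40% of the spot to cytoplasm intensity ratio, with at least 20 cells analyzed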
# OX1R antag-1 – blocks the human orexin 1 receptor; OX1R-expressing cells, FRET antagonist read-out; 330,000 compounds, 1.8% hits; inhibition, % at 6.6 µM; in the data active means inhibition mostly above about 38%, no sharp cut-off; inactive means mostly below about 40%
# TAAR1 antagonist – antagonists of human TAAR1 | Q96RJ0 | CHO RD-HGA16 TAAR1, Fluo-8 calcium fluorescence, antagonist | inhibition, % at 3 µM | 360,000 compounds, 1.5% hits | AID 624466;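 active means inhibition above a per-plate cutoff, the mean inhibition of test compounds on that plate plus 3 SD, cut at about 49% in these data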
#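 test system = CHO RD-HGA16 cells bearing hTAAR1 | replication = singlicate | controls = DMSO-only wells and EC80 β-PEA-stimulated wells | reagent = EC80 β-phenethylamine stimulus | read-out basis = percent inhibition of PEA-evoked calcium signal, max/basal emission ratio | schedule = seeding 17-24 h prior, 75-min 37 °C, 30-min RT dye loading | signal = kinetic Fluo-8 calcium fluorescence measurement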
# OX1R antag-2 – antagonists of human orexin 1 receptor; CHO/OX1R cells, Fluo-8 calcium fluorescence, orexin A; inhibition, % at 5 µM; 330,000 compounds, 0.43% hits; AID 434989;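 active means inhibition above its plate's threshold, mean inhibition of all tested compounds on the plate plus 3 SD, cut at about 37% in these data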
# nonsel antag count – counter-screen for TAAR1 antagonists: nonselective antagonists | shares compounds with TAAR1 antagonist | counterscreen cell line, calcium fluorescence, antagonist mode | inhibition, % at 3 µM | 2,400 compounds, 77% hits | AID 651780; in the data active means inhibition above about 22%;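 further: CHO-Ga16 host cells stimulated with ATP at an EC80 level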
# TAAR1 antag conf – confirmation of human TAAR1 antagonists. shares compounds with TAAR1 antagonist. inhibition, % at 3 µM. AID 651785. 2,400 compounds, 40% hits. TAAR1-expressing cells, fluorescence antagonist read-out; in the data active means inhibition above about 49%;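 further: CHO-Ga16 host cells challenged with agonist PEA near its EC80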
# Ga16 ag counter – nonselective Ga16 agonist in TAAR1 antagonist counter-screen | shares compounds with TAAR1 antagonist | Ga16-expressing cells, calcium fluorescence, agonist counterscreen | activation, % at 3 µM | 2,400 compounds, 18% hits; in the data active means activation above about 12%
# TAAR1 ag count – counter-screen for human TAAR1 antagonists: TAAR1 agonists. shares compounds with TAAR1 antagonist. hTAAR1 cell line, fluorescence activation, agonist mode. activation, % at 3 µM. 2,400 compounds, 2% hits. AID 651955; in the data active means activation above about 37%;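 further: CHO cells stably expressing TAAR1 with calcium dye readout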
# Numbers stand for hits; - = inactive; . = not tested or not shown. An excerpt weighted towards active compounds, which were near 4% of everything screened.
SMILES,TAAR1 ag,CHO parental Ca,NTR1 agonist,OX1R antag-1,TAAR1 antagonist,OX1R antag-2,nonsel antag count,TAAR1 antag conf,Ga16 ag counter,TAAR1 ag count
C=CC[C@@H](CC(=O)N(CCO)Cc1ccccc1)C(=O)N[C@H](COC(=O)[C@@H](CC=C)Cc1ccc(F)cc1)Cc1ccccc1,-,-,-,-,75,-,27,-,-,-
COc1ccc(C2=NOC(Cn3nc(-c4ccccc4)cc3C(=O)NCc3ccco3)C2)cc1 (stereo unspecified),-,-,-,-,-,-,.,.,.,.
Cc1ccc2c(c1)nnn2C1CCN(S(=O)(=O)c2ccc(C(=O)O)cc2)CC1,-,-,-,-,-,-,.,.,.,.
O=[N+]([O-])c1cccc(/C=N/n2cnnc2)c1O,-,-,-,-,-,-,.,.,.,.
CCN(CC)CCNC(=O)c1ccc(NC(=O)c2ccc(S(=O)(=O)N(C)c3ccccc3OC)cc2)cc1,-,.,.,.,-,.,.,.,.,.
CCCCOCC1CN(CCCC)S(=O)(=O)c2c(Oc3ccc(SC)c(C)c3)cccc2O1 (stereo unspecified),-,.,.,.,-,.,.,.,.,.
COc1ccc(Cl)cc1NC(=O)CN(C)C(=O)c1cc(-c2ccncc2)nc2ccccc12,-,-,-,-,74,-,42,53,15,-
CN(c1ccccc1)S(=O)(=O)c1cccc(NC(=O)c2nn(C)c(=O)c3ccccc23)c1,-,-,-,-,59,-,25,-,-,-
CCCC(C)NC(=O)CN1C(=O)NC2(CCc3ccccc32)C1=O (stereo unspecified),-,-,-,-,-,-,.,.,.,.
NC(=O)c1nsc(C(=O)N(c2ccccc2F)C(C(=O)NCc2ccccc2)c2ccc(O)cc2)c1N (stereo unspecified),-,-,-,-,78,-,36,-,-,-
COc1cc(NC(=O)C2CC(c3c(F)cccc3Cl)=NO2)cc(OC)c1OC (stereo unspecified),-,-,-,-,62,-,35,-,13,-
Cc1ccc(-c2noc(CCC(=O)NCCCN3CCN(c4ccc(F)cc4)CC3)n2)cc1,-,-,-,-,-,-,.,.,.,.
CCC(/C=C1\Oc2ccc(OC)cc2N1C)=C\c1sc2ccccc2[n+]1CCCS(=O)(=O)[O-],-,.,.,.,-,.,.,.,.,.
Nc1[nH]c(C(=O)c2ccc(Br)cc2)c(-c2ccc(Cl)cc2[N+](=O)[O-])c1C(=O)NCCc1c[nH]c2ccccc12,-,.,.,.,-,.,.,.,.,.
Cc1ccc2nc(-c3ccccc3)cc(C(=O)N(C)CC(=O)Nc3ccccc3Br)c2c1,-,-,-,-,61,-,31,56,-,-
CSc1ccc(CN(C)C(=O)C(Cc2ccccc2)NC(=O)c2ccccc2)cc1 (stereo unspecified),-,-,-,70,82,-,34,57,-,-
CN(CC(=O)Nc1cccc(F)c1)C(=O)c1cc(-c2ccccc2)nc2ccccc12,-,-,-,-,72,-,31,49,-,-
Cc1coc(NC(=O)CSc2nc(-c3ccc(Cl)cc3)cc(C(F)(F)F)c2C#N)n1,.,-,-,-,.,-,-,.,-,.
Cc1ccc(C(=O)Nc2cccc(N3C(=O)C4CCC(C)CC4C3=O)c2)cc1 (stereo unspecified),-,-,-,-,71,-,31,50,-,-
COc1ccc(NC(C)=O)cc1S(=O)(=O)Nc1ccc(S(=O)(=O)N2CCCCC2)cc1,-,-,-,-,-,-,.,.,.,.
COc1ccc(-c2cc(C(=O)N(C)CC(=O)Nc3cccc(F)c3)c3ccccc3n2)cc1,-,-,-,-,82,-,41,61,-,-
Cc1ccccc1OCC(=O)N=Nc1c(O)n(C)c2ccccc12,-,-,-,-,54,-,27,-,-,-
CN(Cc1ccc(F)cc1)C(=O)C(Cc1ccccc1)NC(=O)c1ccccc1 (stereo unspecified),-,-,-,-,67,-,27,55,-,-
COc1ccc(NC(=O)COc2ccccc2)c(OC)c1,-,-,-,-,-,-,.,.,.,.
COC(=O)c1c(-c2ccc(OC)cc2)oc2ccc(-c3cc(OC)c(OC)c(OC)c3)cc12,-,-,-,-,58,-,-,-,-,-
SMILES,TAAR1 ag,CHO parental Ca,NTR1 agonist,OX1R antag-1,TAAR1 antagonist,OX1R antag-2,nonsel antag count,TAAR1 antag conf,Ga16 ag counter,TAAR1 ag count
COc1ccccc1-c1c(C)nn2c(N3CCN(c4ccccc4OC)CC3)cc(C)nc12,-,-,-,-,-,-,.,.,.,.
CCOCCCNC(=O)C(c1ccc(C)cc1)N(Cc1cccs1)C(=O)c1ccccn1 (stereo unspecified),-,-,-,-,61,-,30,55,12,-
O=C(CN1C(=O)NC2(CCCC2)C1=O)Nc1nc(-c2ccc(F)cc2)cs1,-,-,-,-,51,-,23,-,-,-
CCCCc1c(-c2ccccc2OC)ncn1Cc1ccc([N+](=O)[O-])cc1,-,.,.,.,-,.,.,.,.,.
COc1ccccc1-c1cc(C(=O)N2CCN(S(=O)(=O)c3ccc(C)cc3)CC2)[nH]n1,-,-,-,-,74,-,31,-,-,-
CC1CCC(C(C)C)C(OC(=O)Cn2c(-c3ccc(Cl)cc3)[n+](C)c3ccccc32)C1 (stereo unspecified),-,-,-,-,-,-,.,.,.,.
COc1ccc2cc(-c3[nH]ncc3CN3CCCN(c4ccccc4)CC3)ccc2c1,-,-,-,-,106,-,-,-,22,56
COC(=O)C1=C(C)N(Cc2cccc(C(F)(F)F)c2)C(=NCc2cc(OC)c(OC)c(OC)c2)NC1c1cccc(Cl)c1 (stereo unspecified),-,.,.,.,-,.,.,.,.,.
CCOc1ccc(NC(=O)CN(C)C(=O)c2cc(-c3ccncc3)nc3ccccc23)cc1OCC,-,-,-,-,67,-,30,-,-,-
CC(=O)N1N=C(c2cccc(O)c2)CC1c1cccs1 (stereo unspecified),-,.,-,.,71,.,-,-,-,-
COc1ccccc1CNC(=O)Cn1ccc2cc(S(=O)(=O)N3CCCC3)ccc21,-,-,-,-,-,-,.,.,.,.
COc1ccc(CNC(=O)C2CCC(=O)N(C3CCCCCC3)C2)c(OC)c1 (stereo unspecified),-,.,.,.,-,.,.,.,.,.
CCOC(=O)Cn1nc(-c2ccc(C)cc2)c2ccccc2c1=O,-,-,-,-,-,-,.,.,.,.
C=CCC[C@@H](Cc1ccc(F)cc1)C(=O)OC[C@H](C)NC(=O)[C@H](CC=C)CC(=O)N(CCO)Cc1ccccc1,-,-,-,-,71,-,27,-,-,-
CC(C)(C)c1ccc(CNc2ccc([N+](=O)[O-])cn2)cc1,-,-,.,-,68,-,-,-,12,-
CCNC(=O)c1ccccc1SCc1ccccc1,-,-,-,-,-,-,.,.,.,.
